Measured values from ChEMBL document CHEMBL3585269, “Simple structural modifications confer cytotoxicity to allobetulin” (Bioorg Med Chem, 2015).

Columns and labels:
MCF7 = test: Cytotoxicity against human MCF7 cells by SRB assay; format: functional, cell-based
In short: (§1)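 Photometric sulforhodamine B (SRB) read-out after 96 h of compound treatment. EC50 values are averaged from three independent experiments, each run in triplicate, and reported with a 95% confidence interval. The assay has an upper cut-off.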

[1] = Cytotoxicity against human 518A2 cells by SRB assay; format: functional, cell-based; in short: as §1
A2780 = test: Cytotoxicity against human A2780 cells by SRB assay; format: functional, cell-based; in short: as §1
HT-29 = test: Cytotoxicity against human HT-29 cells by SRB assay; format: functional, cell-based; in short: as §1
8505C = test: Cytotoxicity against human 8505C cells by SRB assay; format: functional, cell-based; in short: as §1
A549 = test: Cytotoxicity against human A549 cells by SRB assay; format: functional, cell-based; in short: as §1
[2] = Cytotoxicity against mouse NIH/3T3 cells by SRB assay; format: cell-based; conditions: NIH3T3
[3] = Homo sapiens, MCF7, read-out: EC50
[4] = Homo sapiens, 518A2, read-out: EC50
[5] = Homo sapiens, A2780, read-out: EC50
[6] = Homo sapiens, HT-29, read-out: EC50
[7] = Homo sapiens, 8505C, read-out: EC50
[8] = Homo sapiens, A549, read-out: EC50

SMILES	EC50 (MCF7; [3])	EC50 [1, 4]	EC50 (A2780; [5])	EC50 (HT-29; [6])	EC50 (8505C; [7])	EC50 (A549; [8])	EC50 (MCF7; mcf7)	EC50 ([1]; 518a2)	EC50 (A2780; a2780)	EC50 (HT-29; ht-29)	EC50 (8505C; 8505c)	EC50 (A549; a549)	EC50 [2]
CC1(C)CC[C@]23CC[C@]4(C)[C@H](CC[C@@H]5[C@@]6(C)C=C(O)C(=O)C(C)(C)[C@@H]6CC[C@]54C)[C@H]2[C@H]1OC3	> 30 µM	> 30 µM	> 30 µM	> 30 µM	> 30 µM	23.3 µM							
CC1(C)CC[C@]23CC[C@]4(C)[C@H](CC[C@@H]5[C@@]6(C)CCC(=O)OC(C)(C)[C@@H]6CC[C@]54C)[C@H]2[C@H]1OC3	> 30 µM	> 30 µM	> 30 µM	> 30 µM	> 30 µM	> 30 µM							
CC1(C)CC[C@]23CC[C@]4(C)[C@H](CC[C@@H]5[C@@]6(C)CC/C(=N\O)C(C)(C)[C@@H]6CC[C@]54C)[C@H]2[C@H]1OC3							ND(Insoluble)	ND(Insoluble)	ND(Insoluble)	ND(Insoluble)	ND(Insoluble)	ND(Insoluble)	
C=C(C)[C@@H]1CC[C@]2(C)[C@H](CC[C@@H]3[C@H]4[C@H]5OC[C@@]4(CCC5(C)C)CC[C@]32C)[C@@]1(C)CCC#N	> 30 µM	25.7 µM	> 30 µM	> 30 µM	> 30 µM	21.5 µM							
CC1(C)CC[C@]23CC[C@]4(C)[C@H](CC[C@@H]5[C@@]6(C)CC[C@@H](N)C(C)(C)[C@@H]6CC[C@]54C)[C@H]2[C@H]1OC3	15.2 µM	10.2 µM	12.9 µM	6.8 µM	15.5 µM	12.6 µM							15.9 µM
CC1(C)CC[C@]23CC[C@]4(C)[C@H](CC[C@@H]5[C@@]6(C)CC[C@H](N)C(C)(C)[C@@H]6CC[C@]54C)[C@H]2[C@H]1OC3	10.4 µM	5.4 µM	6.6 µM	6.2 µM	7.8 µM	7.3 µM							7.3 µM
C=C(C)[C@@H]1CC[C@]2(C)[C@H](CC[C@@H]3[C@H]4[C@H]5OC[C@@]4(CCC5(C)C)CC[C@]32C)[C@@]1(C)CCC(=O)OC	> 30 µM	> 30 µM	> 30 µM	> 30 µM	> 30 µM	> 30 µM							
C=C(C)[C@@H]1CC[C@]2(C)[C@H](CC[C@@H]3[C@H]4[C@H]5OC[C@@]4(CCC5(C)C)CC[C@]32C)[C@@]1(C)CCC(=O)O							ND(Insoluble)	ND(Insoluble)	ND(Insoluble)	ND(Insoluble)	ND(Insoluble)	ND(Insoluble)	
C=C(C)[C@@H]1CC[C@]2(C)[C@H](CC[C@@H]3[C@H]4[C@H]5OC[C@@]4(CCC5(C)C)CC[C@]32C)[C@@]1(C)CCC(=O)OCC	> 30 µM	> 30 µM	> 30 µM	> 30 µM	> 30 µM	> 30 µM							
C=C(C)[C@@H]1CC[C@]2(C)[C@H](CC[C@@H]3[C@H]4[C@H]5OC[C@@]4(CCC5(C)C)CC[C@]32C)[C@@]1(C)CCC(=O)OCCC	> 30 µM	> 30 µM	> 30 µM	> 30 µM	> 30 µM	> 30 µM							
C=CCOC(=O)CC[C@]1(C)[C@H]2CC[C@@H]3[C@H]4[C@H]5OC[C@@]4(CCC5(C)C)CC[C@@]3(C)[C@]2(C)CC[C@H]1C(=C)C	> 30 µM	> 30 µM	> 30 µM	> 30 µM	> 30 µM	> 30 µM							
C#CCOC(=O)CC[C@]1(C)[C@H]2CC[C@@H]3[C@H]4[C@H]5OC[C@@]4(CCC5(C)C)CC[C@@]3(C)[C@]2(C)CC[C@H]1C(=C)C	> 30 µM	> 30 µM	> 30 µM	> 30 µM	> 30 µM	> 30 µM							
C=C(C)[C@@H]1CC[C@]2(C)[C@H](CC[C@@H]3[C@H]4[C@H]5OC[C@@]4(CCC5(C)C)CC[C@]32C)[C@@]1(C)CCC(=O)OCCCC	> 30 µM	> 30 µM	> 30 µM	> 30 µM	> 30 µM	> 30 µM							
C=C(C)[C@@H]1CC[C@]2(C)[C@H](CC[C@@H]3[C@H]4[C@H]5OC[C@@]4(CCC5(C)C)CC[C@]32C)[C@@]1(C)CCC(=O)OCc1ccccc1							ND(Insoluble)	ND(Insoluble)	ND(Insoluble)	ND(Insoluble)	ND(Insoluble)	ND(Insoluble)	
CC1(C)CC[C@]23CC[C@]4(C)[C@H](CC[C@@H]5[C@@](C)(CC(=O)O)[C@H](C(C)(C)C(=O)O)CC[C@]54C)[C@H]2[C@H]1OC3							ND(Insoluble)	ND(Insoluble)	ND(Insoluble)	ND(Insoluble)	ND(Insoluble)	ND(Insoluble)	
COC(=O)C[C@]1(C)[C@H]2CC[C@@H]3[C@H]4[C@H]5OC[C@@]4(CCC5(C)C)CC[C@@]3(C)[C@]2(C)CC[C@H]1C(C)(C)C(=O)OC	29.4 µM	29.4 µM	18.1 µM	17.5 µM	27.1 µM	> 30 µM							
CCOC(=O)C[C@]1(C)[C@H]2CC[C@@H]3[C@H]4[C@H]5OC[C@@]4(CCC5(C)C)CC[C@@]3(C)[C@]2(C)CC[C@H]1C(C)(C)C(=O)OCC	26.1 µM	26.1 µM	18.9 µM	17.6 µM	24.6 µM	5.9 µM							25 µM
CCCOC(=O)C[C@]1(C)[C@H]2CC[C@@H]3[C@H]4[C@H]5OC[C@@]4(CCC5(C)C)CC[C@@]3(C)[C@]2(C)CC[C@H]1C(C)(C)C(=O)OCCC	> 30 µM	> 30 µM	22.4 µM	27 µM	> 30 µM	> 30 µM							
C=CCOC(=O)C[C@]1(C)[C@H]2CC[C@@H]3[C@H]4[C@H]5OC[C@@]4(CCC5(C)C)CC[C@@]3(C)[C@]2(C)CC[C@H]1C(C)(C)C(=O)OCC=C	> 30 µM	> 30 µM	22.7 µM	29.2 µM	> 30 µM	> 30 µM							
C#CCOC(=O)C[C@]1(C)[C@H]2CC[C@@H]3[C@H]4[C@H]5OC[C@@]4(CCC5(C)C)CC[C@@]3(C)[C@]2(C)CC[C@H]1C(C)(C)C(=O)OCC#C	27.2 µM	17.4 µM	12.5 µM	15.7 µM	18.7 µM	21.1 µM							
CCCCOC(=O)C[C@]1(C)[C@H]2CC[C@@H]3[C@H]4[C@H]5OC[C@@]4(CCC5(C)C)CC[C@@]3(C)[C@]2(C)CC[C@H]1C(C)(C)C(=O)OCCCC	> 30 µM	> 30 µM	> 30 µM	> 30 µM	> 30 µM	> 30 µM							
CC1(C)CC[C@]23CC[C@]4(C)[C@H](CC[C@@H]5[C@@](C)(CC(=O)OCc6ccccc6)[C@H](C(C)(C)C(=O)OCc6ccccc6)CC[C@]54C)[C@H]2[C@H]1OC3							ND(Insoluble)	ND(Insoluble)	ND(Insoluble)	ND(Insoluble)	ND(Insoluble)	ND(Insoluble)	
CC1(C)CC[C@]23CC[C@]4(C)[C@H](CC[C@@H]5[C@@]6(C)CC[C@H](O)C(C)(C)[C@@H]6CC[C@]54C)[C@H]2[C@H]1OC3 [ALLOBETULIN]	> 30 µM	> 30 µM	> 30 µM	> 30 µM	> 30 µM	> 30 µM							
C=C(C)[C@@H]1CC[C@]2(CO)CC[C@]3(C)[C@H](CC[C@@H]4[C@@]5(C)CC[C@H](O)C(C)(C)[C@@H]5CC[C@]43C)[C@@H]12 [BETULIN]	24.4 µM	28.8 µM	29.3 µM	> 30 µM	> 30 µM	20.6 µM							
